High-throughput results (PubChem)
This is a sample that favours compounds with a hit; in the whole collection about 3.7% have one here.
Kir21 block: inhibitors of mouse Kir2.1 inward-rectifier potassium channel. Inward rectifier potassium channel 2 (Mus musculus), P35561. HEK293-Kir2.1, FluxOR thallium flux fluorescence; stronger effect = lower value. B-score at 10 µM. actives 0.85% (n = 310,000). AID 1672, 2009;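 active = fluorescence ratio B-score at or below minus 3 SD of library scores, with starting-brightness B-score within 2 SD, cut at about -4.2 in these data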;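 note: channel flux triggered by added potassium and thallium sulfate stimulus; B-score of peak minus minimum fluorescence over baseline after thallium stimulus; more negative B-score means stronger Kir2.1 block with less thallium influx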
hERG protect: hERG rescue from dofetilide block, primary screen, cell-based, CHO-hERG, FluxOR thallium flux, dofetilide IC70; Voltage-gated inwardly rectifying potassium channel KCNH2 (Homo sapiens), Q12809; dofetilide IC70 present; activation (rescue from dofetilide block), less the hit threshold, % at 10 µM; actives 0.51% (n = 310,000);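 active = activation above the mean of controls blocked by dofetilide plus 5 SD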;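 note: thallium influx through hERG after potassium depolarization seen as dye fluorescence rise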
KCNQ1 block: inhibitors of human KCNQ1 channel, primary screen, cell-based, thallium flux, high-throughput | CHO-K1 KCNQ1, FluxOR thallium flux fluorescence; stronger effect = higher value | AID 2642, 2010 | B-score at 10 µM | actives 1.3% (n = 310,000) | Potassium voltage-gated channel subfamily KQT member 1 (Homo sapiens), P51787;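 active = compounds whose thallium flux B-score, printed positive for inhibition, exceeds three library SD while starting fluorescence stays within three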;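 note: channel opened by potassium depolarization with thallium stimulus after 20 min compound exposure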
KCNK3 block: human KCNK3 channel inhibitors, primary screen, CHO cells, FluxOR thallium flux, B-score | FluxOR fluorescence; stronger effect = lower value | Potassium channel subfamily K member 3 (Homo sapiens), O14649 | actives 0.84% (n = 340,000) | AID 602410, 2012 | B-score at 10 µM;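 active = B-score under library mean minus 4 SD, starting fluorescence ratio at most library mean plus 5 SD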;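 note: more negative B-score means stronger inhibition of thallium flux through KCNK3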
Target sequence (O14649 whole entry, looked up): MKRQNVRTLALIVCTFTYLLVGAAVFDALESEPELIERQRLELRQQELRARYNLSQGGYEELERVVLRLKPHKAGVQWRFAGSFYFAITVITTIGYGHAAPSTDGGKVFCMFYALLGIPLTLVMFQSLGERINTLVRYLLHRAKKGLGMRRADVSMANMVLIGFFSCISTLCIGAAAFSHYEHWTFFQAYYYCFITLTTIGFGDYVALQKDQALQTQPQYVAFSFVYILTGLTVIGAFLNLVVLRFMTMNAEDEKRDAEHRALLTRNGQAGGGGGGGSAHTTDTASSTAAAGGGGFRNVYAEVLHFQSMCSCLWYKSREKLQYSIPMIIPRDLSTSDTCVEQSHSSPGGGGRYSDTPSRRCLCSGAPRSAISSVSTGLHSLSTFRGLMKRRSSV
KCNQ1 pot: potentiators or activators of KCNQ1 channel, primary screen, cell-based, thallium flux, high-throughput | B-score at 10 µM | AID 2648, 2010 | CHO-K1 KCNQ1, thallium flux FluxOR fluorescence; stronger effect = higher value | actives 0.35% (n = 310,000);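 active = fluorescence ratio B-score, a plate-corrected score, at least three library SD, with initial intensity B-score within 5 SD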
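Assay system: stable KCNQ1 CHO-K1 line; medium: assay buffer, equal DMSO in all wells; timing: 90 min dye loading and 20 min compound exposure, both at room temperature; technique: kinetic FluxOR thallium fluorescence, 10-s 1-Hz baseline, 110-s post-stimulus read; read-out basis: B score of baseline-normalized fluorescence ratio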
KCNK9 block: KCNK9 potassium channel inhibitors, primary screen, HEK293 cells, thallium flux | actives 1.2% (n = 310,000) | Potassium channel subfamily K member 9 (Homo sapiens), Q9NPC2 | AID 488922, 2010 | B-score at 10 µM | FluxOR thallium flux fluorescence; stronger effect = lower value;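 active = ratio B-score over 3 SD below the library mean, with starting fluorescence within 5 SD of its mean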;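 note: negative B-score means less thallium flux so channel inhibition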
KCNK3 inh conf: retest of human KCNK3 channel inhibitors, confirmation, CHO cells, FluxOR thallium flux, triplicate. shares compounds with KCNK3 block. FluxOR fluorescence; 0% buffer, 100% carvedilol maximal block. ratio percent of control, % at 10 µM. actives 99% (n = 2,400);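 active = ratio percent of control, averaged over triplicates, above buffer control mean plus 5 SD, cut at about 64% in these data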;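 note: ratio is the fluorescence rise from min to max over baseline after thallium stimulus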
KCNK3 noninduced: thallium flux inhibition in non-induced cells, primary screen, counter-screen for KCNK3 inhibitor project, cell-based, non-induced KCNK3 line, FluxOR thallium, triplicate; shares compounds with KCNK3 block; non-induced KCNK3 parental cells; stronger effect = lower value; thallium flux ratio (lower = more inhibition) at 10 µM; actives 40% (n = 2,400); AID 651747, 2012;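 active = thallium flux ratio, averaged over three wells, more than 5 SD below the buffer control mean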;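 note: host cells are CHO cells without KCNK3 induction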
A number is an active result; n = inactive; x = not tested or not shown.

SMILES | Kir21 block | hERG protect | KCNQ1 block | KCNK3 block | KCNQ1 pot | KCNK9 block | KCNK3 inh conf | KCNK3 noninduced
Cc1sc(NC(=O)C2CCCO2)c(C(N)=O)c1C (centres undefined) | n | n | n | n | n | n | x | x
c1ccc(CNc2ncnc3scc(-c4cccs4)c23)nc1 | n | n | n | -11 | n | n | 118 | n
O=C(CN(CC1CCCO1)C(=O)CNS(=O)(=O)c1ccc(F)cc1)NCc1ccccc1 (centres undefined) | n | n | n | n | n | n | x | x
CN(C)Cc1c(O)ccc2[nH]cnc12 | n | n | n | -10 | n | n | 80 | n
CCCN(c1nc(C)cc(OC)n1)S(=O)(=O)c1ccccc1 | -8.32 | n | n | -11.8 | n | n | 101.3 | n
COc1ccc(CCNc2ccc(C(CC(N)=O)NC(=O)c3cc(C)cc(C)c3)cc2[N+](=O)[O-])cc1 (centres undefined) | n | n | n | n | n | n | x | x
COc1ccc(C2C(C(=O)c3ccco3)=C(O)C(=O)N2c2nnc(C)s2)cc1 (centres undefined) | n | n | n | n | n | n | x | x
Cc1ccc(C)c(N2CCN(C(c3ccc(N(C)C)cc3)c3nnnn3C(C)(C)C)CC2)c1 (centres undefined) | n | n | n | n | n | -8.1 | 122 | 0.15
CC(=O)Nc1ccc(N2C(C(C)=O)=NN(c3ccccc3)C2c2cccs2)cc1 (centres undefined) | n | n | n | n | n | n | x | x
O=C(c1ccc(Cl)cc1)C1CCCN(C(=O)c2csnn2)C1 (centres undefined) | n | n | n | n | n | n | x | x
COc1ccccc1C(=O)NCCC(=O)Nc1ccc(S(=O)(=O)N2CCC(C)CC2)cc1 | x | x | x | n | x | x | x | x
CC(=O)c1cc2c(cc1NC(=O)C1CCC1)OCO2 | n | n | n | n | n | n | x | x
CC1CCc2ccccc2N1C(=O)c1cccs1 (centres undefined) | n | n | n | -8.91 | n | n | 69.0 | n
Cc1cc(C)c(S(=O)(=O)NCc2ccc3c(c2)OCO3)c(C)c1 | n | n | n | n | n | n | x | x
CCCC(=O)Oc1c(S(=O)(=O)c2ccc(C)cc2)c(C)nn1C(C)(C)C | n | n | n | -8.8 | n | n | 90 | n
O=C(CSc1nnc2c(n1)[nH]c1ccc(F)cc12)NCc1ccc(F)cc1 | n | n | n | n | n | n | x | x
COc1ccc(C(=O)c2cnc3ccccc3c2-c2ccccc2)cc1 | n | n | n | -9.2 | n | n | 112 | n
COc1ccc(OC)c(-c2csc(N(Cc3ccco3)C(=O)c3ccco3)n2)c1 | n | n | n | -11.9 | n | -7.28 | 101.7 | n
COc1ccc(-n2nc(C(=O)c3cccs3)cc(-c3nc4ccccc4[nH]3)c2=N)cc1 | n | n | n | n | n | n | x | x
COc1ccc(Cl)cc1NC(=O)N1CCN(c2ccccc2OC)CC1 | n | n | n | -10.8 | n | n | 81.7 | n
Cc1ccc(/C=C/c2nnc(-c3ccc(C)cc3)o2)cc1 | n | n | n | n | n | n | x | x
Cc1cc(C(=O)Nc2cccc3ccccc23)co1 | n | n | n | n | n | n | x | x
Cc1cc(NCc2ccccc2)nc(-c2ccccc2O)n1 | n | n | n | -11 | n | n | 133 | 0.13
CSc1ccc(CN(C)C(=O)C(c2ccccc2)c2ccccc2)cc1 | n | n | n | -10 | n | n | 126 | 0.13
COc1ccc(OC)c(S(=O)(=O)n2cnc3cc(C)c(C)cc32)c1 | n | n | n | -11.2 | n | n | 98.7 | n
SMILES | Kir21 block | hERG protect | KCNQ1 block | KCNK3 block | KCNQ1 pot | KCNK9 block | KCNK3 inh conf | KCNK3 noninduced
C/C(=C\C(=O)c1ccc(Cl)cc1)NCc1ccc2c(c1)OCO2 | n | n | n | -9.76 | n | n | 84.3 | 0.155
CC(C)(O)[C@@H]1[C@@H]2C[C@@]3(CC[C@]4(C)C(CCC5[C@@]6(C)CC[C@H](O)C(C)(C)C6CC[C@]54C)[C@@H]13)C(=O)O2 (some centres undefined) | n | n | n | x | n | n | x | x
CCOC(=O)C(N)CSC1CC(=O)N(CCc2ccccc2)C1=O (centres undefined) | n | n | n | n | n | n | x | x
Cc1ccc(OCCC(=O)Nc2cc(S(=O)(=O)N3CCOCC3)ccc2N2CCCC2)cc1 | x | x | x | n | x | x | x | x
CCOC(=O)c1c(NC(=O)COC(=O)/C=C/c2ccccc2)sc(C(=O)NC)c1C | x | x | x | n | x | x | x | x
N#CCC(=O)N/N=C/c1c(-c2ccccc2)n(-c2ccccc2)c2ccccc12 | n | n | n | -9.6 | n | n | 97 | n
COc1ccc(S(=O)(=O)NCc2ccc(C(=O)N3CCN(Cc4ccccc4)CC3)cc2)cc1 | n | n | n | n | n | n | x | x
COc1ccc(S(=O)(=O)N2CCCCCC2)cc1NC(=O)CN1C(=O)NC(C)(c2ccccc2)C1=O (centres undefined) | n | n | n | n | n | n | x | x
CCCCC(=O)Oc1c(S(=O)(=O)c2ccccc2)c(C)nn1C(C)(C)C | n | n | n | -10 | n | n | 118 | n
O=C(COC(=O)c1ccc(O)cc1O)NC(=O)Cc1ccccc1 | x | x | x | n | x | x | x | x
O=C(CSc1nc2ccccc2c(=O)n1Cc1ccco1)c1ccc(F)cc1 | n | n | n | -9.56 | n | n | 112.3 | n
COc1cc(C(=O)NC(C)C2CC3CCC2C3)ccc1OC(F)F (centres undefined) | x | x | x | -12 | x | x | 110 | 0.12
O=C1CC(=O)Nc2cc(S(=O)(=O)Nc3ccc(F)cc3Cl)ccc2N1 | n | n | n | n | n | n | x | x
CC(C)n1cc(-c2ccc(Cl)cc2)cc(C#N)c1=O | n | n | n | -10.2 | n | n | 106.7 | n
Cc1oc(-c2ccccc2)cc1C(=O)Nc1cccc2ccccc12 | n | n | n | -10.8 | n | n | 119.3 | 0.16
COc1cc(/C=C(\C#N)c2nc3ccccc3o2)ccc1O | n | n | n | n | n | n | x | x
COc1ccc(N(CCCN2C(=O)c3cccc4cccc(c34)C2=O)C(=O)c2ccncc2)cc1 | n | n | n | n | n | n | x | x
